According to ChEMBL document CHEMBL1123124, “New antihistaminic N-heterocyclic 4-piperidinamines. 2. Synthesis and antihistaminic activity of 1-[(4-fluorophenyl)methyl]-N-(4-piperidinyl)-1H-benzimidazol-2-a mines” (1985):

Experiments:
Assay type in all cases: functional
Rattus norvegicus [1] = assay: In vivo antihistaminic activity using compound 48/80 induced lethality test after 1 hr of subcutaneous administration in rat; settings: sc
In short: (§1)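 Protection was survival for 4 h after challenge. ED50 with confidence limits was calculated by Finney from five rats per dose and at least three doses of a geometric series (0.0025–40 mg/kg). Estimated ED50 used at least two rats per dose.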

Rattus norvegicus [2] = assay: In vivo antihistaminic activity using compound 48/80 induced lethality test in rat after 2 hr of oral administration; in short: as §1
Rattus norvegicus [3] = assay: Inhibition of histamine skin reaction in rat after 2 hr of subcutaneous administration.; settings: sc
Rattus norvegicus [4] = assay: Inhibition of mydriatic activity in rat after 2 hr of intraperitoneal administration; settings: ip
Rattus norvegicus [5] = assay: Inhibition of serotonin skin reaction in rat after 2 hr of subcutaneous administration.; settings: sc
Cavia porcellus [6] = assay: In vivo histamine induced lethality after 24 hours of iv administration in guinea pig
Cavia porcellus [7] = assay: In vivo histamine induced lethality after 3 hours of iv administration in guinea pig
Cavia porcellus [8] = assay: In vivo histamine induced lethality after 8 hours of iv administration in guinea pig
Rattus norvegicus [9] = assay: Inhibition of histamine skin reaction in rat after 2 hr of oral administration.
In short: (§2)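 Test compound or solvent given orally to rats 2 h before four intradermal injections into clipped back: two of 50 μL histamine dihydrochloride (1 mg/mL in saline), two of 50 μL serotonin (2 μg/mL in saline). Then iv 0.5 mL of 0.5% trypan blue. Bluing of skin reactions scored 30 min later.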

Rattus norvegicus [10] = assay: Inhibition of mydriatic activity in rat after 2 hr of oral administration.
Rattus norvegicus [11] = assay: Inhibition of serotonin skin reaction in rat after 2 hr of oral administration.; in short: as §2

SMILES | ED50 (Rattus norvegicus [1]) [mg/kg] | ED50 (Rattus norvegicus [2]) [mg/kg] | other results
Cc1cc(CCN2CCC(Nc3nc4ccccc4n3Cc3ccc(F)cc3)CC2)ccc1O.Cl | 0.08 | 0.16 | 
CNC(=O)NCCN1CCC(Nc2nc3ccccc3n2Cc2ccc(F)cc2)CC1 | 0.02 | > 2.5 | 
Cl.Fc1ccc(CCN2CCC(Nc3nc4ccccc4n3Cc3ccc(F)cc3)CC2)cc1 | 0.31 | > 2.5 | 
COc1ccccc1OCC(O)CN1CCC(Nc2nc3ccccc3n2Cc2ccc(F)cc2)CC1 (stereo unspecified) | 1.25 | 0.63 | 
O=C(Cc1ccccc1)Oc1ccc(CCN2CCC(Nc3nc4ccccc4n3Cc3ccc(F)cc3)CC2)cc1 | 0.31 | 0.08 | 
Cl.Cn1nnn(CCN2CCC(Nc3nc4ccccc4n3Cc3ccc(F)cc3)CC2)c1=O | 0.31 | > 2.5 | 
O=C(NCCN1CCC(Nc2nc3ccccc3n2Cc2ccc(F)cc2)CC1)c1ccc(F)cc1 | 0.31 | 2.5 | 
CN(C)CCN1CCC(Nc2nc3ccccc3n2Cc2ccc(F)cc2)CC1 | 0.63 |  | 
Cl.NCCN1CCC(Nc2nc3ccccc3n2Cc2ccc(F)cc2)CC1 | 1.25 | > 2.5 | 
CN1CCC(Nc2nc3ccccc3n2Cc2ccc(F)cc2)CC1 | 0.16 | 2.5 | ED50 (Rattus norvegicus [3]): 0.04 mg/kg; ED50 (Rattus norvegicus [4]): > 40 mg/kg; ED50 (Rattus norvegicus [5]): ≥ 0.63 mg/kg
C=CCOc1ccc(CCN2CCC(Nc3nc4ccccc4n3Cc3ccc(F)cc3)CC2)cc1.Cl | 2.5 |  | 
CC(c1ccccc1)N1CCC(Nc2nc3ccccc3n2Cc2ccc(F)cc2)CC1 (stereo unspecified) | 0.31 | 2.5 | 
COc1ccc(C(=O)OCCN2CCC(Nc3nc4ccccc4n3Cc3ccc(F)cc3)CC2)cc1.Cl | 0.31 | 0.63 | 
Cl.N#CCOc1ccc(CCN2CCC(Nc3nc4ccccc4n3Cc3ccc(F)cc3)CC2)cc1 | 0.63 | 0.08 | 
COc1ccc(CCN2CCC(Nc3nc4ccccc4n3Cc3ccc(F)cc3)CC2)c(OC)c1.Cl | 0.31 | 0.31 | 
CCn1nnn(CCN2CCC(Nc3nc4ccccc4n3Cc3ccc(F)cc3)CC2)c1=O | 0.16 | > 2.5 | 
Fc1ccc(Cn2c(NC3CCN(CCC=C4c5ccccc5CCc5ccccc54)CC3)nc3ccccc32)cc1 | > 2.5 |  | 
Cl.N#CC1(c2ccccc2)CCC(N2CCC(Nc3nc4ccccc4n3Cc3ccc(F)cc3)CC2)CC1 (stereo unspecified) | > 2.5 |  | 
COc1ccc(SCCCN2CCC(Nc3nc4ccccc4n3Cc3ccc(F)cc3)CC2)cc1 | 2.5 |  | 
Cl.Fc1ccc(Cn2c(NC3CCN(CCc4ccccc4)CC3)nc3ccccc32)cc1 | 0.31 | 0.63 | 
O=C(OCCN1CCC(Nc2nc3ccccc3n2Cc2ccc(F)cc2)CC1)N1CCOCC1 | 0.31 | 2.5 | 
CC(=O)c1ccc(OCC(O)CN2CCC(Nc3nc4ccccc4n3Cc3ccc(F)cc3)CC2)cc1 (stereo unspecified) | 0.63 | 1.25 | 
COC(=O)COc1ccc(CCN2CCC(Nc3nc4ccccc4n3Cc3ccc(F)cc3)CC2)cc1 | 2.5 |  | 
CS(=O)(=O)c1ccc(CCN2CCC(Nc3nc4ccccc4n3Cc3ccc(F)cc3)CC2)cc1 | 1.25 | > 2.5 | 

SMILES | ED50 (Rattus norvegicus [1]) [mg/kg] | ED50 (Rattus norvegicus [2]) [mg/kg] | other results
COc1ccc(OCC(O)CN2CCC(Nc3nc4ccccc4n3Cc3ccc(F)cc3)CC2)cc1 (stereo unspecified) | 1.25 | 2.5 | 
COC(=O)Oc1ccc(CCN2CCC(Nc3nc4ccccc4n3Cc3ccc(F)cc3)CC2)cc1 | 0.16 | 0.16 | 
Cl.Fc1ccc(Cn2c(NC3CCN(CCN4CCOCC4)CC3)nc3ccccc32)cc1 | 0.31 | 2.5 | 
N#CCN1CCC(Nc2nc3ccccc3n2Cc2ccc(F)cc2)CC1 | 0.16 | 2.5 | 
Cl.Oc1cccc(CCN2CCC(Nc3nc4ccccc4n3Cc3ccc(F)cc3)CC2)c1 | 0.16 | 0.31 | 
Fc1ccc(Cn2c(NC3CCN(CCN(Cc4ccccc4)Cc4ccccc4)CC3)nc3ccccc32)cc1 | > 2.5 |  | 
CNC(=O)Oc1ccc(CCN2CCC(Nc3nc4ccccc4n3Cc3ccc(F)cc3)CC2)cc1 | 1.25 | 2.5 | 
COc1ccc(OC)c(CCN2CCC(Nc3nc4ccccc4n3Cc3ccc(F)cc3)CC2)c1 | 0.63 | 0.63 | 
Cl.O=C(COc1ccc(CCN2CCC(Nc3nc4ccccc4n3Cc3ccc(F)cc3)CC2)cc1)N1CCCCC1 | 1.25 | 1.25 | 
COc1ccccc1CCN1CCC(Nc2nc3ccccc3n2Cc2ccc(F)cc2)CC1 | 1.25 | 0.63 | 
CCOC(=O)COc1ccc(CCN2CCC(Nc3nc4ccccc4n3Cc3ccc(F)cc3)CC2)cc1 | 0.16 | > 2.5 | 
Br.Br.Fc1ccc(Cn2c(NC3CCNCC3)nc3ccccc32)cc1 | 0.056 | 1.02 | 
CCCCOc1ccccc1OCC(O)CN1CCC(Nc2nc3ccccc3n2Cc2ccc(F)cc2)CC1 (stereo unspecified) | 2.5 |  | 
CC(Cc1ccccc1)N1CCC(Nc2nc3ccccc3n2Cc2ccc(F)cc2)CC1 (stereo unspecified) | 2.5 |  | 
Cc1cc(CCN2CCC(Nc3nc4ccccc4n3Cc3ccc(F)cc3)CC2)ccc1OCc1ccccc1 | > 2.5 |  | 
O=c1[nH]c2ccccc2n1CCCN1CCN(C(c2ccccc2)c2ccccc2)CC1 [OXATOMIDE] |  |  | ED50 (Cavia porcellus [6]): > 5 mg/kg; ED50 (Cavia porcellus [7]): 0.2 mg/kg; ED50 (Cavia porcellus [8]): 1.25 mg/kg; ED50 (Rattus norvegicus [9]): 9.36 mg/kg; ED50 (Rattus norvegicus [10]): > 160 mg/kg; ED50 (Rattus norvegicus [11]): 32.6 mg/kg
Fc1ccc(Cn2c(NC3CCN(CCCOc4ccccc4)CC3)nc3ccccc32)cc1 | 1.25 | 0.31 | 
COc1ccc(C(=O)Oc2ccc(CCN3CCC(Nc4nc5ccccc5n4Cc4ccc(F)cc4)CC3)cc2)cc1 | 0.63 | 0.16 | 
Fc1ccc(Cn2c(NC3CCN(CCNCc4ccccc4)CC3)nc3ccccc32)cc1 | 1.25 | > 2.5 | 
Oc1nc2ccccc2n1CCCN1CCC(Nc2nc3ccccc3n2Cc2ccc(F)cc2)CC1 | 0.31 | 1.25 | 
COc1cccc(CCN2CCC(Nc3nc4ccccc4n3Cc3ccc(F)cc3)CC2)c1.Cl | 0.31 | 0.31 | 
Fc1ccc(Cn2c(NC3CCN(CCc4cccs4)CC3)nc3ccccc32)cc1 | 0.16 | 0.63 | 
Fc1ccc(Cn2c(NC3CCN(CCc4cccc5ccccc45)CC3)nc3ccccc32)cc1 | 1.25 | 0.63 | 
CC(CN1CCC(Nc2nc3ccccc3n2Cc2ccc(F)cc2)CC1)c1ccccc1 (stereo unspecified) | 0.63 | 2.5 | 

SMILES | ED50 (Rattus norvegicus [1]) [mg/kg] | ED50 (Rattus norvegicus [2]) [mg/kg] | other results
CCNC(=O)COc1ccc(CCN2CCC(Nc3nc4ccccc4n3Cc3ccc(F)cc3)CC2)cc1 | 1.25 | 2.5 | 
Nc1ccc(CCN2CCC(Nc3nc4ccccc4n3Cc3ccc(F)cc3)CC2)cc1 | 0.31 | 0.63 | 
Fc1ccc(Cn2c(NC3CCN(CCc4ccccc4)CC3)nc3cc(Cl)ccc32)cc1 | > 2.5 |  | 
COc1ccc(C(=O)N(CCN2CCC(Nc3nc4ccccc4n3Cc3ccc(F)cc3)CC2)C(=O)c2ccc(OC)cc2)cc1.Cl | > 2.5 |  | 
CCCCNC(=O)Oc1ccc(CCN2CCC(Nc3nc4ccccc4n3Cc3ccc(F)cc3)CC2)cc1 | 2.5 |  | 
NC(=O)COc1ccc(CCN2CCC(Nc3nc4ccccc4n3Cc3ccc(F)cc3)CC2)cc1 | 1.25 | 2.5 | 
Fc1ccc(Cn2c(NC3CCN(C/C=C/c4ccccc4)CC3)nc3ccccc32)cc1 | 1.25 | > 2.5 | 
Fc1ccc(Cn2c(NC3CCN(CCCCOc4ccccc4)CC3)nc3ccccc32)cc1 | 0.63 | 0.63 | 
CSc1ccc(CCN2CCC(Nc3nc4ccccc4n3Cc3ccc(F)cc3)CC2)cc1 | 0.63 | 1.25 | 
Fc1ccc(Cn2c(NC3CCN(CCc4ccc(OCc5ccccc5)cc4)CC3)nc3ccccc32)cc1 | 2.5 |  | 
Cc1ccc2nc(NC3CCN(CCc4ccccc4)CC3)n(Cc3ccc(F)cc3)c2c1 | > 2.5 |  | 
Fc1ccc(Cn2c(NC3CCN(CCCNc4ccccc4)CC3)nc3ccccc32)cc1 | 0.63 | 2.5 | 
COc1ccc(OCCCN2CCC(Nc3nc4ccccc4n3Cc3ccc(F)cc3)CC2)cc1 | 0.31 | 0.31 | 
COc1ccc(CCN2CCC(Nc3nc4ccccc4n3Cc3ccc(F)cc3)CC2)cc1OC | 1.25 | 0.16 | 
OC(COc1ccccc1)CN1CCC(Nc2nc3ccccc3n2Cc2ccc(F)cc2)CC1 (stereo unspecified) | 0.63 | 1.25 | 
OC(CN1CCC(Nc2nc3ccccc3n2Cc2ccc(F)cc2)CC1)c1ccccc1 (stereo unspecified) | 0.63 | > 2.5 | 
Fc1ccc(Cn2c(NC3CCN(CCc4ccccn4)CC3)nc3ccccc32)cc1 | 0.16 | 0.63 | 
CCOc1ccc(CCN2CCC(Nc3nc4ccccc4n3Cc3ccc(F)cc3)CC2)cc1 | 1.25 | 0.16 | 
COc1cc(CCN2CCC(Nc3nc4ccccc4n3Cc3ccc(F)cc3)CC2)cc(OC)c1OC.Cl | 1.25 | 0.63 | 
Fc1ccc(Cn2c(NC3CCN(C4CCCCC4)CC3)nc3ccccc32)cc1 | 0.31 | > 2.5 | 
COc1cccc(OC)c1OCC(O)CN1CCC(Nc2nc3ccccc3n2Cc2ccc(F)cc2)CC1 (stereo unspecified) | 0.63 | 1.25 | 
Fc1ccc(Cn2c(NC3CCN(CCc4ccncc4)CC3)nc3ccccc32)cc1 | 0.31 | 1.25 | 
O=C(OCc1ccccc1)Oc1ccc(CCN2CCC(Nc3nc4ccccc4n3Cc3ccc(F)cc3)CC2)cc1 | 0.31 | 0.16 | 
COc1ccc(S(=O)(=O)CCCN2CCC(Nc3nc4ccccc4n3Cc3ccc(F)cc3)CC2)cc1 | 0.31 | 2.5 | 
